Assay outcomes as filed in PubChem BioAssay.
Shown are actives, neighbours in structure and some others; about 9.2% of the full set was active somewhere.
Lmaj promast: Leishmania major promastigote growth inhibition, primary screen; 200,000 compounds, 9% hits; inhibition, % at 10 µM; Leishmania major promastigotes, resazurin fluorescence viability; in the data active = inhibition above about 50%;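 note: promastigotes grown with compound for 44 hours at 28 °C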
PTEN del growth: growth suppression of PTEN-null HCT116, primary screen, cell-based, CellTiter-Glo. HCT116 PTEN-null viability, 60 h; stronger effect = lower value. viability, % at 10 µM. 140,000 compounds, 1.2% hits;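 active = viability at or below a set limit, 4 SD under the median of all tested compounds, cut at about 3.7% in these data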;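 note: PTEN knockout HCT116 line with beta catenin targeted HCT116 as companion control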
Dynein cargo inh: inhibitors of GR-EGFP nuclear translocation, primary screen, dynein cargo transport inhibitor project, imaging, high-content, 3617.4 mouse cells. test concentration mostly 20 µM; stimulated with dexamethasone, 1 µM; stronger effect = lower value. z-score, hits read low. 220,000 compounds, 0.47% hits. AID 1381, 2008;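 active = plate z-score of nuclear minus cytoplasmic receptor signal below a set negative limit, without overly bright fluorescence or cell loss, cut at about -3.5 in these data, passing the limit was not always enough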;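 note: z-score of nuclear minus cytoplasmic ring GR-EGFP intensity difference per well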
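Buffer or medium: tet-free, stripped-serum medium; reagent: dexamethasone at 1.0 µM final, 30 min; incubation: 48 h induction, 1 h compound, 30 min dex at 37 °C; measured by: formaldehyde fixation, Hoechst nuclear stain, 10x automated fluorescence imaging; read-out: nuclear-to-cytoplasmic GR-EGFP distribution per well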
Autophagy mod: autophagy modulators in MEF cells, primary screen, imaging, high-content, MEF GFP-LC3; AID 463193, 2010; calls only at 10 µM (by protocol); 190,000 compounds, 0.98% hits; MEF GFP-LC3 puncta imaging; test concentration mostly 10 µM;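 active = percentage of spot-positive cells more than 3 SD above its plate mean, without a fluorescence outlier flag or 80% toxicity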;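 note: spot-positive cell cutoff set from DMSO-treated cells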
HCT116 bCat-KO: primary screen for growth suppressors in beta-catenin knockout HCT116 cells (colon tumor, human); HCT116 beta-catenin knockout viability, CellTiter-Glo, 60 h; stronger effect = lower value; viability, % at 10 µM; 140,000 compounds, 1.5% hits; AID 818, 2007;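 active = viability at or under a set limit, the compound median less 4 SD, cut at about 6% in these data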;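 note: 0% = Hyamine 1622 control at 20 µM and 100% = untreated cell control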
Numbers without * were called inactive; i = inactive; . = no result given; + = active, no number.

SMILES	Lmaj promast	PTEN del growth	Dynein cargo inh	Autophagy mod	HCT116 bCat-KO
CCc1ccc2[nH]c(O)c(N=Nc3nc(-c4ccccc4)cs3)c2c1	7	31	-1.7	i	22
Cc1cc(C)n2nc(C(=O)Nc3ccn(Cc4ccccc4C)n3)cc2n1	.	.	-0.62	.	.
C/C(=C/C(=O)Nc1cccc(F)c1)N1CCCC1	2	.	-0.73	i	.
CCCC(=O)NC(c1ccc(OC)cc1)c1ccc2cccnc2c1O (stereo not drawn)	100*	.	0.19	i	.
Cn1c(=O)c2c(nc(SCCN3CCCCC3)n2Cc2ccc(Cl)cc2)n(C)c1=O	90*	59	-1.1	i	61
CC(=O)c1cc(CN2CCN(CC=C(C)C)C(CCO)C2)cs1 (stereo not drawn)	8	.	-1.2	i	.
COc1ccc(C(=O)N/N=C/c2ccc(OC)c(OS(=O)(=O)c3ccccc3)c2)cc1	91*	78	-0.055	i	82
CCN(CC)CC(=O)n1c2c(c3ccccc31)CCCC2	-4	87	-0.64	i	90
Cc1ccc2cc(CN(CCN3CCOCC3)Cc3nnnn3Cc3ccco3)c(=O)[nH]c2c1C	-3	85	2.8	+	79
O=C(c1ccccc1)c1c[nH]c(C(=O)C(Cl)(Cl)Cl)c1	87*	.	0.24	i	.
CN(C)S(=O)(=O)c1ccc2c(c1)c(=O)c(C(=O)N1CCOCC1)cn2C	-8	112	-0.93	.	98
COCCCN(C(=S)Nc1cc(C)cc(C)c1)C(C)c1ccncc1 (stereo not drawn)	82*	93	-0.025	i	92
CCOc1ccc(S(=O)(=O)N/N=C(\C)C2CCCCC2)cc1	55*	87	1	i	89
COCCCN(C(=S)Nc1cccc(Cl)c1)C(C)c1ccncc1 (stereo not drawn)	63*	96	-0.86	i	83
CCN(CC)CCCNc1oc(-c2cccc(Cl)c2)nc1C#N	101*	48	2.5	+	40
CCN1CCN(c2cc(C)c3cc(NC(=S)N4CCCC(C)C4)ccc3n2)CC1 (stereo not drawn)	96*	.	-0.31	i	.
COC(=O)CCN(C(=O)c1ccc(Cl)c([N+](=O)[O-])c1)c1ccccn1	.	.	-0.24	.	.
CCCCCCn1c(-c2ccco2)nc2oc3cc(OC)ccc3c(=O)c2c1=O	52*	64	1.4	i	82
COc1ccc(C2CC(c3ccccc3OC(C)=O)=NN2C(=O)/C=C/c2ccccc2)cc1 (stereo not drawn)	97*	72	0.6	i	70
CCOC(=O)C1CCCN(C(=O)c2cc(-c3ccc(F)cc3)nc3ccccc23)C1 (stereo not drawn)	10	.	-0.38	i	.
O=C(COC(=O)c1cc(-c2ccncc2)nc2ccccc12)Nc1ccc2c(c1)OCO2	29	95	-0.72	i	106
CCn1c(CNC(=O)c2ccco2)nnc1SCC(=O)c1ccc(OC)cc1	-6	.	0.44	i	.
COc1ccc(OC)c(CN2CCN(Cc3cccc4ccccc34)CC2)c1	65*	.	0.46	i	.
Cc1cc(C)cc(NC(=O)c2ccc3nc[nH]c3c2)c1	86*	75	-0.16	i	88
CCc1ccc(C2c3[nH]c4ccccc4c3CCN2C(=O)CNC(N)=O)cc1 (stereo not drawn)	16	.	0.49	i	.
SMILES	Lmaj promast	PTEN del growth	Dynein cargo inh	Autophagy mod	HCT116 bCat-KO
CCCOc1ccc(N2C(=O)C/C(=C\c3ccccc3)C2=O)cc1	.	.	1.4	.	.
CCOC(=O)c1c(N)n(C2CC(C)(C)NC(C)(C)C2)c2nc3ccccc3nc12	83*	68	-0.7	i	69
CC1(C(=O)Nc2ccccc2)Cc2ccccc2C(=O)O1 (stereo not drawn)	-1	.	-1.1	+	.
Cc1ccc(N=C2C(=S)N(c3ccc(C)cc3)C(=N)N2/N=C/c2ccc(Cl)cc2)cc1	100*	90	0.17	i	87
Cc1cccc(NC(=O)c2cc(S(=O)(=O)c3ccccc3)ccc2Cl)c1	6	69	0.33	i	65
Cn1c(=O)c2c(nc(NCCNC(=O)c3ccco3)n2Cc2ccc(Cl)cc2Cl)n(C)c1=O	-2	98	-0.069	i	100
C=CCOc1c(Cl)cc(CNc2nccs2)cc1OC	11	.	-0.31	i	.
Cc1ccccc1NC(=S)N(Cc1ccccc1)Cc1cccs1	-2	.	0.21	i	.
O=C(COC(=O)/C=C/c1ccc(Cl)cc1)Nc1ccc2c(c1)OCCO2	51*	109	-0.24	i	101
O=C(Cc1cccc2ccccc12)N/N=C1\CCCc2ccccc21	64*	83	-0.56	i	80
COc1ccccc1CN(C(=O)CCl)C(C(=O)NC1CCCCC1)c1ccncc1 (stereo not drawn)	61*	105	-0.91	i	96
COc1cc2c(cc1OC)C(c1ccccc1F)OC(=O)C2 (stereo not drawn)	-4	95	-0.51	i	94
COc1ccc(N2C(=O)CC(Sc3nnc(-c4ccccc4)o3)C2=O)cc1 (stereo not drawn)	-10	89	-4.1*	i	98
N=c1occ(C(=O)c2cc(F)ccc2O)cc1C(=O)NC1CCCCC1	70*	.	-0.86	i	.
CCc1oc2c(C)c(O)ccc2c(=O)c1-c1ccc2ccccc2n1	-1	80	0.096	i	70
N#CC(Sc1ccccn1)c1ccc(Cl)cc1Cl (stereo not drawn)	24	.	-1.4	i	.
CCOC(=O)c1cc(-c2ccccc2)sc1NC(=O)COC(=O)c1ccc(Cl)c(S(N)(=O)=O)c1	91*	.	1.1	i	.
COc1ccc(-c2nn(-c3ccccc3)cc2CN(C)CCn2ccnc2C)c(F)c1	.	.	0.5	.	.
O=c1c2cnn(-c3ccc(F)cc3)c2ncn1Cc1ccccc1	-2	86	0.5	i	80
CCCCN(C)CCNS(=O)(=O)c1ccc2c(c1)n(C)c(=O)c(=O)n2C	3	98	1.7	i	94
CCOC(=O)N/N=C(/C)c1ccc([N+](=O)[O-])o1	96*	45	0.41	i	33
CCCCN(CCCC)Cc1c(O)ccc2c3c(c(=O)oc12)CCC3	.	.	-0.34	.	.
O=[N+]([O-])c1ccc(Cl)cc1Sc1nc2ccccc2o1	28	9	-1.2	+	9
CCN(CC(=O)Nc1ccc2c(c1)OCCO2)c1nc(-c2cccnc2)nc2ccccc12	53*	81	0.39	i	77
CC/C(=N\NC(=O)c1cccnc1)c1ccc2c(c1)OCCO2	0	.	-0.49	i	.
COc1cccc(-c2nnc3n2N=C(c2cc(OC)ccc2OC)CS3)c1	27	61	0.85	i	57
